ABCG2 inh = human ABCG2 inhibition, ABCB1 as counter-screen. Q9UNQ0. IgMXP3 cells, JC-1 efflux, flow cytometry. inhibition, % at 6.6 µM. 190,000 compounds, 0.1% hits. AID 1325;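 active = inhibition above 80%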;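 also: 0% = DMSO and 100% = nicardipine control wells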
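Test system: IgMXP3 cells (ABCG2) mixed with DDAO far-red-labelled CCRF-Adr cells (ABCB1). Reagent: JC-1 transporter substrate. Compound dosing: single test compound dose, 6.6 µM final. Times: 10 min compound exposure, 25 °C. Detection: flow cytometry of retained JC-1 fluorescence. Read-out basis: efflux inhibition in percent versus controls. Controls: nicardipine and DMSO wells.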
ABCB1 block = human ABCB1 inhibition, ABCG2 as counter-screen. CCRF-Adr cells, JC-1 efflux, flow cytometry. 190,000 compounds, 0.067% hits. P08183. inhibition, % at 6.6 µM; in the data active = inhibition above about 40%;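 also: 0% = vehicle and 100% = reference inhibitor; higher value means more JC-1 retained so stronger ABCB1 efflux block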
GSH bead fluor = compound fluoresces at 488/530 nm on GSH beads; AID 1776; GSH beads flow cytometry, compound fluorescence 488/530 nm; active compounds read high; fluorescence (KMESF) at 10 µM; 190,000 compounds, 0.25% hits; in the data active = fluorescence above about 89;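 also: glutathione beads carrying GST-tagged Bcl family fusion proteins plus one bare bead set; values are compound well signal with DMSO vehicle wells as background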
Lmaj promast = reduces viability of Leishmania major promastigotes; resazurin fluorescence viability; inhibition, % at 10 µM; 200,000 compounds, 9% hits;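 also: promastigotes grown with compound for 44 hours at 28 °C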
PKD1 inh = inhibitors of human PKD1 kinase. PKD1 kinase fluorescence polarization assay. inhibition, % (no concentration beside the values). 200,000 compounds, 0.056% hits. AID 797
Target sequence (Q15139 whole entry, looked up): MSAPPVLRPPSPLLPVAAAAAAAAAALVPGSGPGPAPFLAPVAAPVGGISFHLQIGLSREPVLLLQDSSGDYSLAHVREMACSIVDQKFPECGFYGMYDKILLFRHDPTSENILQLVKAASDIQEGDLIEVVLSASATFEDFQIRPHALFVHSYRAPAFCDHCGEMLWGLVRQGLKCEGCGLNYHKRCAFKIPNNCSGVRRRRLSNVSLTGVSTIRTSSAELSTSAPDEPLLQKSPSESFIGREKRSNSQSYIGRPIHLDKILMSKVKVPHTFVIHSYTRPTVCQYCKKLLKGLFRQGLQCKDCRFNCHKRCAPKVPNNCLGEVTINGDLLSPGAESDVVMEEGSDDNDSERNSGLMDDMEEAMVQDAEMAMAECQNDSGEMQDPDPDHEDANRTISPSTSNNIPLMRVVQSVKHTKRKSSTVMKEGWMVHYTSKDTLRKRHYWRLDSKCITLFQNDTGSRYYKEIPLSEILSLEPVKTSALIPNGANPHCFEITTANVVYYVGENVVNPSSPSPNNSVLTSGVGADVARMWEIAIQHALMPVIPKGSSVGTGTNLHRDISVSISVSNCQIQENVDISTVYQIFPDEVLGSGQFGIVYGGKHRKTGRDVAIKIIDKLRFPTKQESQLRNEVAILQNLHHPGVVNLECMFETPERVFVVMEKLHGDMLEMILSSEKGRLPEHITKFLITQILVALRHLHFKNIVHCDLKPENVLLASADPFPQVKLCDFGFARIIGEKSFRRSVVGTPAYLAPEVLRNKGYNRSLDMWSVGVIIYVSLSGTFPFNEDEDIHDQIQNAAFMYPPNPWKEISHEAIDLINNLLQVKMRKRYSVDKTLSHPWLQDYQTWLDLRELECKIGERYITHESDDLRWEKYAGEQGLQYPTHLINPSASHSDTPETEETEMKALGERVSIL
Avidin fluor = avidin bead compound fluorescence profile; fluorescence (KMESF) at 10 µM; 220,000 compounds, 0.38% hits; Avidin beads, compound fluorescence 488/530 nm, flow cytometry; active compounds read high; in the data active = fluorescence above about 47
Numbers without * were called inactive. This is one part of a sample in which hits are shown more often than they occur. Rule as the data show it, unless noted: active = inhibition above about 50%; inactive = the rest.

Results for N/C(=N\OC(=O)/C=C/c1ccc(Br)cc1)c1ccccn1 ?
ABCG2 inh: 20; ABCB1 block: 0; GSH bead fluor: 9; Lmaj promast: 77*; PKD1 inh: -10; Avidin fluor: 14

How did S=C(NCc1ccc(Cl)cc1Cl)NC1CCCCC1 do in these assays?
ABCG2 inh: 10; ABCB1 block: 0; GSH bead fluor: 11; Lmaj promast: 3; PKD1 inh: -10; Avidin fluor: 3

Results for COc1ccc(/C=C2\SC(=O)N(CCC(=O)Nc3ccccc3)C2=O)cc1OC ?
ABCG2 inh: 8; ABCB1 block: 0; GSH bead fluor: 10; Lmaj promast: 53*; PKD1 inh: -13; Avidin fluor: 11

How did SC(COCc1ccccc1)CN1CCN(Cc2ccc3c(c2)OCO3)CC1 (configuration not stated) do in these assays?
ABCG2 inh: 19; ABCB1 block: 2; GSH bead fluor: 15; Lmaj promast: 58*; PKD1 inh: -13; Avidin fluor: 21

Results for Cc1nn2c(C(F)(F)F)cc(-c3ccc(Cl)cc3)nc2c1C(=O)N1CCOCC1 ?
ABCG2 inh: 11; ABCB1 block: 2; GSH bead fluor: 18; Lmaj promast: 92*; PKD1 inh: -1; Avidin fluor: 18

Results for CC(C)c1onc(C(=O)NC2CCCCC2)c1[N+](=O)[O-] ?
ABCG2 inh: 1; ABCB1 block: 0; GSH bead fluor: 19; Lmaj promast: -1; PKD1 inh: -2; Avidin fluor: 9

How did CCN(CC)C(CNS(=O)(=O)c1ccc(Cl)cc1)c1ccccc1 (configuration not stated) do in these assays?
ABCG2 inh: 13; ABCB1 block: 1; GSH bead fluor: 15; Lmaj promast: 30; PKD1 inh: -1; Avidin fluor: 11

Results for CN1C(=O)C2(c3ccccc31)c1c(oc3ccccc3c1=O)C(=O)N2CCCO (configuration not stated) ?
Avidin fluor: 6

How did COC(=O)c1cc(NC2c3ncccc3C(=O)N2Cc2ccccc2)cc(C(=O)OC)c1 (configuration not stated) do in these assays?
ABCG2 inh: 5; ABCB1 block: 1; GSH bead fluor: 23; Lmaj promast: 53*; PKD1 inh: -2; Avidin fluor: 24

What do the screens show for `O=C(NCC1CCN(c2ccc(S(=O)(=O)N3CCOCC3)cc2)CC1)c1cccc(Cl)c1`?
ABCG2 inh: 4; ABCB1 block: 1; GSH bead fluor: 16; Lmaj promast: 97*; PKD1 inh: 3; Avidin fluor: 13

What do the screens show for `CC(C)(C)c1ccc(NC(=O)COC(=O)c2ccc([N+](=O)[O-])s2)cc1`?
ABCG2 inh: 11; ABCB1 block: 0; GSH bead fluor: 8; Lmaj promast: 58*; PKD1 inh: 2; Avidin fluor: 8

Results for C=CCc1ccc(OCCN2CCc3ccccc3C2)c(OC)c1 ?
ABCG2 inh: 5; ABCB1 block: 1; GSH bead fluor: 18; Lmaj promast: 83*; PKD1 inh: -4; Avidin fluor: 9

Results for O=C(CN(c1ccccc1)S(=O)(=O)c1ccccc1[N+](=O)[O-])NN=C1CCCCCCC1 ?
ABCG2 inh: 2; ABCB1 block: 0; GSH bead fluor: 9; Lmaj promast: -2; PKD1 inh: 5; Avidin fluor: 8

Results for O=C(NCCCN1CCOCC1)c1ccc(Sc2ccccc2Cl)c([N+](=O)[O-])c1 ?
ABCG2 inh: 3; GSH bead fluor: 10; Lmaj promast: 94*; PKD1 inh: -7; Avidin fluor: 15

Results for C/C(=N\Nc1nc(N2CCCCCC2)nc(N2CCCCCC2)n1)c1ccccc1 ?
ABCG2 inh: 9; ABCB1 block: -1; GSH bead fluor: 12; Lmaj promast: 51*; PKD1 inh: -2; Avidin fluor: 8

What do the screens show for `Cn1nc(-c2ccc(Cl)cc2)cc1NC(=O)CSCC(=O)O`?
Avidin fluor: 3

What do the screens show for `Cc1ccc(/C=C/C(O)=C2/C(=O)N(C)C3(C)CC2c2ccccc2O3)cc1` (configuration not stated)?
ABCG2 inh: 0; ABCB1 block: -7; GSH bead fluor: 28; Lmaj promast: 79*; PKD1 inh: 17; Avidin fluor: 9

What do the screens show for `Cc1ccc(OC(=O)CCN2C(=O)c3ccccc3C2=O)cc1C`?
ABCG2 inh: 4; ABCB1 block: 1; GSH bead fluor: 12; Lmaj promast: -1; PKD1 inh: 6; Avidin fluor: 7

What do the screens show for `Cc1cc(C)n(C(=O)/C(C#N)=N/Nc2cc(Cl)cc(Cl)c2)n1`?
ABCG2 inh: 13; ABCB1 block: 0; GSH bead fluor: 12; Lmaj promast: -5; PKD1 inh: -6; Avidin fluor: 22

What do the screens show for `O=C(COC(=O)/C=C/c1ccccc1Cl)NC1CCCCCC1`?
ABCG2 inh: 2; ABCB1 block: 0; GSH bead fluor: 11; Lmaj promast: -8; PKD1 inh: -6; Avidin fluor: 25

Results for Cc1ccc2nc(NC(=O)CNS(=O)(=O)c3ccc(Br)s3)sc2c1 ?
ABCG2 inh: 0; ABCB1 block: 0; GSH bead fluor: 4; Lmaj promast: 0; PKD1 inh: -2; Avidin fluor: 5

What do the screens show for `O=C(CNC(=O)c1ccc(-c2ccccc2)cc1)OCc1ccc(Br)cc1`?
ABCG2 inh: 1; ABCB1 block: 1; GSH bead fluor: 7; Lmaj promast: 6; PKD1 inh: 11; Avidin fluor: 4

What do the screens show for `COc1ccccc1N1CCN(C2=Nc3cccc4cccc2c34)CC1`?
ABCG2 inh: 6; ABCB1 block: 2; GSH bead fluor: 10; Lmaj promast: 77*; PKD1 inh: -10; Avidin fluor: 15

Results for CC1(C)Cc2cccc(OCC(O)CNCc3ccccn3)c2O1 (configuration not stated) ?
ABCG2 inh: 1; ABCB1 block: 0; GSH bead fluor: 21; Lmaj promast: -1; PKD1 inh: -24; Avidin fluor: 14

Results for COc1ccc(/C=C/C(=O)c2ccccc2O)cc1CN1CCOCC1 ?
ABCG2 inh: 24; ABCB1 block: 11; GSH bead fluor: 40; Lmaj promast: 24; PKD1 inh: 3; Avidin fluor: 7

Results for COc1ccc(Br)cc1/C=C/C(=O)c1ccc(NC(C)=O)cc1 ?
ABCG2 inh: 4; ABCB1 block: 0; GSH bead fluor: 11; Lmaj promast: 100*; PKD1 inh: -12; Avidin fluor: 12

Results for O=C(NNC(=O)c1cc(-c2cccnc2)nc2ccccc12)Nc1ccc(Cl)cc1 ?
ABCG2 inh: 5; ABCB1 block: -1; GSH bead fluor: 15; Lmaj promast: 15; PKD1 inh: 2; Avidin fluor: 9

How did COc1cc(CNCCCCO)ccc1OCc1ccccc1F do in these assays?
ABCG2 inh: 0; ABCB1 block: 0; GSH bead fluor: 15; Lmaj promast: 83*; PKD1 inh: 8; Avidin fluor: 12

Results for CCOC(=O)N1CCN(c2c(NCc3ccccc3Cl)c(=O)c2=O)CC1 ?
Avidin fluor: 5

What do the screens show for `O=S(=O)(CC(CN1CCCCC1)N1CCCCC1)c1ccccc1` (configuration not stated)?
ABCG2 inh: 0; ABCB1 block: 0; GSH bead fluor: 13; Lmaj promast: 98*; PKD1 inh: -3; Avidin fluor: 14

High-throughput results: PubChem, several laboratories
